The source of these data is ChEMBL document CHEMBL1124084, “Studies on scavengers of active oxygen species. 1. Synthesis and biological activity of 2-O-alkylascorbic acids” (J Med Chem, 1988).

Experiment [1] has as its system Rattus norvegicus. The experiment in a line: Effect of AOS scavenger on ventricular fibrillation (VF), arrhythmias induced by ischemia-reperfusion in anesthetized rat, incidence at 100 mg/kg; 4/10. Type of experiment: functional, Cardiac ventricle.
The subject of experiment [2] is Rattus norvegicus. The experiment is described as follows: Effect of AOS scavenger on ventricular tachycardia (VT), arrhythmias induced by ischemia-reperfusion in anesthetized rat, duration at 100 mg/kg. Type of experiment: functional, Cardiac ventricle.
The test system of experiment [3] is Rattus norvegicus. The experiment in a line: Effect of AOS scavenger on ventricular fibrillation (VF), arrhythmias induced by ischemia-reperfusion in anesthetized rat, frequency, times at 100 mg/kg. Type of experiment: functional, Cardiac ventricle.
Experiment [4] deals with Rattus norvegicus. The experiment is described as follows: Effect of AOS scavenger on ventricular tachycardia (VT), arrhythmias induced by ischemia-reperfusion in anesthetized rat, frequency, times at 100 mg/kg. Type of experiment: functional, Cardiac ventricle.
Experiment [5] relates to Rattus norvegicus. The experiment in a line: Effect of AOS scavenger on ventricular tachycardia (VT), arrhythmias induced by ischemia-reperfusion in anesthetized rat, incidence at 100 mg/kg; 7/10. Type of experiment: functional, Cardiac ventricle.
Experiment [6] deals with Rattus norvegicus. The experiment is described as follows: Effect of AOS scavenger on ventricular fibrillation (VF), arrhythmias induced by ischemia-reperfusion in anesthetized rat, duration at 100 mg/kg. Type of experiment: functional, Cardiac ventricle.
In experiment [7] the test system is Rattus norvegicus. The experiment is described as follows: Effect of AOS scavenger on premeture ventricular complexes PVCs, arrhythmias induced by ischemia-reperfusion in anesthetized rat, frequency per minute at 100 mg/kg.
Experiment [8] has as its system Rattus norvegicus. The experiment in a line: Effect of AOS scavenger on ventricular tachycardia (VT), arrhythmias induced by ischemia-reperfusion in anesthetized rat, incidence at 3 mg/kg; 8/10. Type of experiment: functional, Cardiac ventricle.
In experiment [9] the test system is Rattus norvegicus. The experiment in a line: Effect of AOS scavenger on ventricular tachycardia (VT), arrhythmias induced by ischemia-reperfusion in anesthetized rat, duration at 3 mg/kg. Type of experiment: functional, Cardiac ventricle.
Experiment [10] has as its system Rattus norvegicus. The experiment is described as follows: Effect of AOS scavenger on ventricular tachycardia (VT), arrhythmias induced by ischemia-reperfusion in anesthetized rat, frequency, times at 3 mg/kg. Type of experiment: functional, Cardiac ventricle.
The subject of experiment [11] is Rattus norvegicus. The experiment is described as follows: Effect of AOS scavenger on premeture ventricular complexes PVCs, arrhythmias induced by ischemia-reperfusion in anesthetized rat, duration at 3 mg/kg. Type of experiment: functional, Cardiac ventricle.
In experiment [12] the test system is Rattus norvegicus. The experiment in a line: Effect of AOS scavenger on ventricular fibrillation (VF), arrhythmias induced by ischemia-reperfusion in anesthetized rat, frequency, times at 3 mg/kg. Type of experiment: functional, Cardiac ventricle.
A short description of experiment [13]: Reducing activity determined by the use of stable radical alpha,alpha-di-phenyl-beta-picrylhydrazyl (DPPH). The arrangement: concentration or dose not given beside the values. On the technique in general: Loss of DPPH colour is used to gauge radical scavenging.
The test system of experiment [14] is Rattus norvegicus. The experiment is described as follows: Effect of AOS scavenger on ventricular fibrillation (VF), arrhythmias induced by ischemia-reperfusion in anesthetized rat, incidence at 3 mg/kg; 8/10. Type of experiment: functional, Cardiac ventricle.
For experiment [15], the system named is Rattus norvegicus. The experiment is described as follows: Effect of AOS scavenger on ventricular fibrillation (VF), arrhythmias induced by ischemia-reperfusion in anesthetized rat, duration at 3 mg/kg. Type of experiment: functional, Cardiac ventricle.
For experiment [16], the species on record is Rattus norvegicus. The experiment is described as follows: Antilipid peroxidation was determined. Type of experiment: functional. The procedure, abridged:
(§1)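 Rat brain lipid peroxidation: brains from male SD rats (12 weeks old), exsanguinated under pentobarbital anaesthesia, homogenized to 5% in phosphate buffer pH 7.4. Homogenate incubated with test drug at 37 °C for 1 h. Lipid peroxide quantified by the thiobarbituric acid method.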

Experiment [17] deals with Rattus norvegicus. The experiment in a line: Effect of AOS scavenger on ventricular fibrillation (VF),arrhythmias induced by ischemia-reperfusion in anesthetized rat, duration at 10 mg/kg. Type of experiment: functional, Cardiac ventricle.
In experiment [18] the test system is Rattus norvegicus. The experiment in a line: Effect of AOS scavenger on ventricular fibrillation (VF), arrhythmias induced by ischemia-reperfusion in anesthetized rat, frequency, times at 10 mg/kg. Type of experiment: functional, Cardiac ventricle.
Experiment [19] deals with Rattus norvegicus. The experiment is described as follows: Effect of AOS scavenger on ventricular tachycardia (VT),arrhythmias induced by ischemia-reperfusion in anesthetized rat, duration at 10 mg/kg. Type of experiment: functional, Cardiac ventricle.
Experiment [20] concerns Rattus norvegicus. The experiment in a line: Effect of AOS scavenger on ventricular tachycardia (VT),arrhythmias induced by ischemia-reperfusion in anesthetized rat, incidence at 10 mg/kg.
For experiment [21], the species on record is Rattus norvegicus. The experiment is described as follows: Antilipid peroxidation was measured at 10e-5 M concentration. Type of experiment: functional. Summed up:
as §1

Experiment [22] has as its system Rattus norvegicus. The experiment is described as follows: Effect of AOS scavenger on premeture ventricular complexes PVCs, arrhythmias induced by ischemia-reperfusion in anesthetized rat, duration at 10 mg/kg. Type of experiment: functional, Cardiac ventricle.
For experiment [23], the system named is Rattus norvegicus. The experiment in a line: Effect of AOS scavenger on ventricular fibrillation (VF),arrhythmias induced by ischemia-reperfusion in anesthetized rat, incidence at 10 mg/kg; 3/6. Type of experiment: functional, Cardiac ventricle.
Experiment [24] concerns Rattus norvegicus. The experiment in a line: Effect of AOS scavenger on ventricular tachycardia (VT), arrhythmias induced by ischemia-reperfusion in anesthetized rat, frequency, times at 10 mg/kg. Type of experiment: functional, Cardiac ventricle.
Experiment [25] concerns Rattus norvegicus. The experiment is described as follows: Effect of AOS scavenger on ventricular fibrillation (VF),arrhythmias induced by ischemia-reperfusion in anesthetized rat, frequency at 10 mg/kg.
Experiment [26] concerns Rattus norvegicus. The experiment in a line: Effect of AOS scavenger on ventricular tachycardia (VT),arrhythmias induced by ischemia-reperfusion in anesthetized rat, incidence at 10 mg/kg; 6/7. Type of experiment: functional, Cardiac ventricle.
Experiment [27] deals with Rattus norvegicus. The experiment is described as follows: Effect of AOS scavenger on ventricular fibrillation (VF),arrhythmias induced by ischemia-reperfusion in anesthetized rat, duration at 10 mg/kg.
Experiment [28] relates to Rattus norvegicus. The experiment is described as follows: Effect of AOS scavenger on ventricular fibrillation (VF),arrhythmias induced by ischemia-reperfusion in anesthetized rat, incidence at 10 mg/kg; 4/7. Type of experiment: functional, Cardiac ventricle.
Experiment [29] is filed under the species Rattus norvegicus. The experiment is described as follows: Inhibition of lipid peroxidation was determined with rat brain tissue homogenates. Type of experiment: functional. Summed up:
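Brains excised from male SD rats (12 weeks), exsanguinated under pentobarbital anesthesia; 5% homogenate in phosphate buffer pH 7.4 incubated with test drug 1 h at 37 °C; lipid peroxide quantified by thiobarbituric acid method.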

Experiment [30] relates to Rattus norvegicus. The experiment is described as follows: Effect of AOS scavenger on ventricular tachycardia (VT),arrhythmias induced by ischemia-reperfusion in anesthetized rat, frequency, times at 10 mg/kg. Type of experiment: functional, Cardiac ventricle.
In experiment [31] the test system is Rattus norvegicus. The experiment in a line: Effect of AOS scavenger on ventricular tachycardia (VT), arrhythmias induced by ischemia-reperfusion in anesthetized rat at requency, times 10 mg/kg. Type of experiment: functional, Cardiac ventricle.
Experiment [32] relates to Rattus norvegicus. The experiment in a line: Effect of AOS scavenger on ventricular fibrillation (VF),arrhythmias induced by ischemia-reperfusion in anesthetized rat, incidence at 10 mg/kg; 2/7. Type of experiment: functional, Cardiac ventricle.
The species entered for experiment [33] is Rattus norvegicus. The experiment in a line: Antilipid peroxidation was determined; No effect. Type of experiment: functional. Summed up:
as §1

Experiment [34] deals with Rattus norvegicus. The experiment is described as follows: Effect of AOS scavenger on ventricular tachycardia (VT),arrhythmias induced by ischemia-reperfusion in anesthetized rat duration at 10 mg/kg. Type of experiment: functional, Cardiac ventricle.
Experiment [35] deals with Rattus norvegicus. The experiment is described as follows: Effect of AOS scavenger on ventricular tachycardia (VT),arrhythmias induced by ischemia-reperfusion in anesthetized rat, incidence at 10 mg/kg; 8/8. Type of experiment: functional, Cardiac ventricle.
Experiment [36] concerns Rattus norvegicus. The experiment is described as follows: Effect of AOS scavenger on ventricular fibrillation (VF),arrhythmias induced by ischemia-reperfusion in anesthetized rat; incidence at 10 mg/kg 7/8. Type of experiment: functional, Cardiac ventricle.

Structures are written as SMILES. pIC50: −log10 of the molar value. Active and inactive are the calls of the source. No cut-off for these calls is given here. Bounds are passed on as bounds.

For the compound `OC[C@@H](O)[C@@H](O)[C@H](O)[C@H](O)CO` [MANNITOL], the Incidence came out at 4 N in experiment [1] and 7 N in [5]. Moreover, the Duration was 7.7 s in experiment [2] and 1.3 s in experiment [6]. In addition, the Frequency in experiment [3] is recorded as 0.8; in experiment [4] it was 2.7. Besides, the Activity in experiment [7] worked out at 4.8 min⁻¹.

On to `Cc1c(C)c2c(c(C)c1O)CC[C@@](C)(CCC[C@H](C)CCC[C@H](C)CCCC(C)C)O2` [ALPHA-TOCOPHEROL], for which the Incidence in [8] and in experiment [14] was 8 N in each case. The Duration in experiment [9] was 7.4 s; in experiment [15], 111.1 s. Also, the Frequency worked out at 3.1 in [10] and 2.1 in [12]. Moreover, the Activity in experiment [11] was 23.3 min. Also, the Reducing activity in experiment [13] came out at 72%. For the same compound, in experiment [16], the Antilipid peroxidation worked out at 52%.

For the compound `CCCCCCCCCCCCCCCCCCOC1=C(O)C(=O)OC1C(O)CO` (stereo not drawn), the Duration is under 1.9 s in [17] and under 4 s in [19]. In addition, the values for the Frequency in experiment [18] and in experiment [24] were under 0.8 and 2.3, respectively. The Incidence in [20] is 4 N; in [23], 3 N. Besides, the Antilipid peroxidation in experiment [21] stood at 34.5%. Moreover, in [22], the PVCs came out at 3.9. In experiment [13], this compound yielded a Reducing activity of 94.5%.

Turning to `CCCCCCCCCCCCCCCOC1=C(O)OC(C(O)CO)C1=O` (stereo not drawn), the Duration is listed as 11.9 s in experiment [19] and under 3 s in [27]. Moreover, the Frequency is under 0.9 in experiment [25] and 5 in experiment [30]. For the same compound, the Incidence is listed as 6 N in [26] and 4 N in experiment [28]. In addition, the Activity in experiment [22] is reported as under 4.3 min. In [13], the Reducing activity worked out at 95.4%. In experiment [16], this compound yielded an Antilipid peroxidation of 67.4%. The pIC50 (in general, −log10 of the IC50, conventionally taken in molar units) in [29] is 5.25.

As to `CCCCCCCCCCCCCCOC1=C(O)OC(C(O)CO)C1=O` (stereo not drawn), the results for the Duration in [17] and in [19] were 10.1 s and 12.9 s, respectively. Besides, the Frequency in [18] was under 0.6; in experiment [31] it was under 2.6. This compound also registered an Activity in experiment [22] of under 3.5 min. In [13], this compound displayed a Reducing activity of 95.4%. Besides, in experiment [16], the Antilipid peroxidation was 54.8%. The compound further had a negative logarithm of the IC50 (pIC50) in [29] of 5.13. In experiment [32], this compound showed an Incidence of 2 N.

For the compound `O=C1C(OCc2ccccc2)=C(O)OC1C(O)CO` (stereo not drawn), the Duration in experiment [17] is listed as 79.9 s; in experiment [34] it was under 4.9 s. Besides, the figures for the Frequency in [18] and in experiment [24] were 2.5 and 3.9, respectively. The Antilipid peroxidation result in experiment [33] is “inactive”. Besides, the PVCs in experiment [22] was determined as 26.9 PVCs/min. In [13], this compound gave a Reducing activity of 93%. In addition, the Incidence turned out to be 8 N in experiment [35] and 7 N in experiment [36].
